Measurements from ChEMBL document CHEMBL5674889, “Enhanced JunD/RSK3 signalling due to loss of BRD4/FOXD3/miR-548d-3p axis determines BET inhibition resistance” (2020).
Active and inactive are the calls of the source. No cut-off for these calls is given here.

Tests used:
BT-549 [1] = assay: Antiproliferative activity in human BT-549 cells assessed as cell growth for 48 hrs in the presence of osimertinib at 1 uM by CCK-8 assay; type: functional, cell-based
Summary of the method: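 Cells seeded 3000/well, adhered overnight, treated with JQ1 (1 μM) with or without osimertinib (1 μM) for 48 h; growth by CCK-8 kit, normalized to DMSO-treated control; triplicates, mean ± SD, one-way ANOVA.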

MDA-MB-231 [2] = assay: Antiproliferative activity in human JUND-knockdown MDA-MB-231 cells assessed as stronger tumor sphere formation at 1 uM by tumor sphere assay; type: functional, cell-based
MDA-MB-231 [3] = assay: Antiproliferative activity in human MDA-MB-231 cells assessed as cell growth in the presence of gefitinib at 1 uM by CellTiter-Glo luminescent cell viability assay; type: functional, cell-based
Summary of the method: (§1)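 BLBC cells seeded at 3000/well, adhered overnight, then exposed to JQ1 (1 μM) with or without an EGFR inhibitor (1 μM) for 48 h; control and RPS6KA2-shRNA clones tested. Viability by CellTiter-Glo luminescence, background-subtracted and normalized to DMSO-treated control; triplicates, mean ± SD, one-way ANOVA against JQ1 alone.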

BT-549 [4] = assay: Induction of apoptosis in human BT-549 cells in the presence of osimertinib at 1 uM by flow cytometry analysis; type: functional, cell-based
Summary of the method: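 Cells given JQ1 and/or osimertinib, then stained with Annexin V-FITC plus propidium iodide (10 min, room temperature, dark; 1 × 10^6 cells/ml in binding buffer after two PBS washes) and analysed by flow cytometry; one-way ANOVA.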

MDA-MB-231 [5] = assay: Antiproliferative activity in human MDA-MB-231 cells assessed as cell growth in the presence of erlotinib at 1 uM by CellTiter-Glo luminescent cell viability assay; type: functional, cell-based; summary of the method: as §1
HEK-293T = assay: Effect on induction of RPS6KA2 transcription in human HEK293T cells transfected with RPS6KA2 assessed as luciferase activity at 1 uM for 6 hrs by Luciferase reporter assay; type: functional, cell-based
Summary of the method: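 HEK293T were transfected with wild-type or mutant RPS6KA2 enhancer luciferase construct, ± JUND co-transfection (FuGene 6, 24 h). Cells then treated with DMSO or JQ1 1 μM for 6 h. Dual-luciferase activity expressed as fold over vector control; three experiments in triplicate.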

BT-549 [6] = assay: Antiproliferative activity in human RPS6KA2 expressed in JUND knock-down BT-549 cells assessed as inhibition of cell growth at 1 uM by CCK-8 assay; type: functional, cell-based
BT-549 [7] = assay: Downregulation of miR-548d-3p expression in human BT-549 cells at 1 uM by real-time PCR analysis; type: functional, cell-based
MDA-MB-231 [8] = assay: Effect on human RPS6KA2-knockdown MDA-MB-231 cells assessed as inhibition tumor sphere formation at 1 uM by Tumor sphere assay; type: functional, cell-based
MDA-MB-231 [9] = assay: Induction of apoptosis in human MDA-MB-231 cells over expressing RSK3 assessed as necrotic cells at 1 uM by Annexin V-FITC flow cytometric analysis (reference value: 3.51%); type: functional
Summary of the method: (§2)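 Stable clones (vector, RSK3-overexpressing or RPS6KA2-knockdown) treated ± JQ1 1 μM. Cells washed twice in PBS, resuspended at 1 × 10^6 cells/ml in binding buffer, stained with Annexin V-FITC and propidium iodide for 10 min at room temperature in the dark, then read by flow cytometry. Three independent experiments; one-way ANOVA.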

MDA-MB-231 [10] = assay: Induction of apoptosis in human MDA-MB-231 cells expressing vector control assessed as late apoptotic cells at 1 uM by Annexin V-FITC flow cytometric analysis (reference value: 2.4%); type: functional; summary of the method: as §2
BT-549 [11] = assay: Antiproliferative activity in human BT-549 cells assessed as inhibition of cell growth at 1 uM by CCK-8 assay; type: functional, cell-based
MDA-MB-231 [12] = assay: Antitumor activity against human MDA-MB-231 cells xenografted in BALB/c nude mouse model assessed as reduction of tumor size in the presence of osimertinib at 35 mg/kg/day, sc administered every 2 days for 30 days; type: functional, organism-based; conditions: time 30.0 day
Summary of the method: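 MDA-MB-231 xenografts used 1 × 10^6 cells injected subcutaneously into female BALB/c nude mice (4–6 weeks). Animals were split into four groups (n = 7) at ~100 mm3: vehicle, osimertinib 10 mg/kg, 35 mg/kg agent, or the combination, each given every 2 days. Volume was measured by calliper as length × width²/2; tumours were weighed at end.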

BT-549 [13] = assay: Effect on human BT-549 cells assessed as RPS6KA2 mRNA expression in the presence of miR-548d-3p at 1 uM by RT-PCR analysis; type: functional, cell-based
BT-549 [14] = assay: Antiproliferative activity in human BT-549 cells assessed as cell growth in the presence of osimertinib at 1 uM by CellTiter-Glo luminescent cell viability assay; type: functional, cell-based; summary of the method: as §1
MDA-MB-231 [15] = assay: Induction of apoptosis in human MDA-MB-231 cells over expressing RSK3 assessed as viable cells at 1 uM by Annexin V-FITC flow cytometric analysis (reference value: 91.18%); type: functional; conditions: read-out: Activity; summary of the method: as §2
BT-549 [16] = assay: Effect of human RSK3-overexpressing BT-549 cells assessed as suppression of tumour sphere formation at 1 uM by Tumour sphere assay; type: functional, cell-based
BT-549 [17] = assay: Effect on human JUND-knockdown BT-549 cells assessed as reduction of RSK3 protein expression at 1 uM by Western blot analysis; type: functional, cell-based
Summary of the method: (§3)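 RSK3 and JunD were probed by western blot in JUND-knockdown or JUND-overexpressing stable clones and their controls, all selected with puromycin 1.0 μg/ml. Antibodies used at 1:1000.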

BT-549 [18] = assay: Antiproliferative activity in human RPS6KA2-knockdown BT-549 cells assessed as inhibited cell growth at 1 uM for 48 hrs by CCK-8 assay; type: functional, cell-based
MDA-MB-231 [19] = assay: Effect on human JUND-overexpressing MDA-MB-231 cells assessed as RSK3 protein expression at 1 uM by Western blot analysis; type: functional, cell-based; summary of the method: as §3
BT-549 [20] = assay: Effect on induction of RPS6KA2 transcription in human BT-549 cells assessed as enhanced luciferase activity at 1 uM for 6 hrs by Luciferase reporter assay; type: functional, cell-based
Summary of the method: (§4)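 Control or JunD-shRNA BLBC cells were transfected with the RPS6KA2 enhancer luciferase reporter (FuGene 6, 24 h) and then treated with DMSO or JQ1 1 μM for 6 h. Dual-luciferase read-out given as fold induction over vector control. Three experiments in triplicate.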

MDA-MB-231 [21] = assay: Effect on induction of RPS6KA2 transcription in human MDA-MB-231 cells assessed as enhanced luciferase activity at 1 uM for 6 hrs by Luciferase reporter assay; type: functional, cell-based; summary of the method: as §4
MDA-MB-231 [22] = assay: Antiproliferative activity in human JunD-overexpressing MDA-MB-231 cells assessed as cell growth in the presence of osimertinib at 1 uM by CCK-8 assay; type: functional, cell-based
Summary of the method: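 Vector control, RSK3- or JunD-overexpressing cells seeded 3000/well, adhered overnight, then treated with JQ1 alone or combined with kinase inhibitors for 48 h; growth by CCK-8, normalized to DMSO control; triplicates, mean ± SD.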

BT-549 [23] = assay: Antiproliferative activity in human JUND-overexpressing BT-549 cells assessed as cell viability at 1 uM by CellTiter-Glo luminescent cell viability assay; type: functional, cell-based
Summary of the method: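 Stable JUND-knockdown (shRNA, puromycin 1.0 μg/ml selection) or JUND-overexpressing clones and vector controls, seeded 3000 cells/well and adhered overnight, then given DMSO or JQ1 (1 μM) for 48 h. Read-out CellTiter-Glo luminescence normalized to DMSO control; triplicates, mean ± SD, one-way ANOVA.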

## Cc1sc2c(c1C)C(c1ccc(Cl)cc1)=N[C@@H](CC(=O)OC(C)(C)C)c1nnc(C)n1-2
BT-549 [1]
  Activity: Active
MDA-MB-231 [2]
  Activity: Active
MDA-MB-231 [3]
  Activity: Active
BT-549 [4]
  Activity: Active
MDA-MB-231 [5]
  Activity: Active
HEK-293T
  Activity: Active
BT-549 [6]
  Activity: Active
BT-549 [7]
  Activity: Active
MDA-MB-231 [8]
  Activity: Active
MDA-MB-231 [9]
  Activity: 1.67%
MDA-MB-231 [10]
  Activity: 5.48%
BT-549 [11]
  Activity: Active
MDA-MB-231 [12]
  Activity: Active
BT-549 [13]
  Activity: Active
BT-549 [14]
  Activity: Active
MDA-MB-231 [15]
  viability at 1 µM: 88.3%
BT-549 [16]
  Activity: Active
BT-549 [17]
  Activity: Active
BT-549 [18]
  Activity: Active
MDA-MB-231 [19]
  Activity: Active
BT-549 [20]
  Activity: Active
MDA-MB-231 [21]
  Activity: Active
MDA-MB-231 [22]
  Activity: Active
BT-549 [23]
  Activity: Active
